Data on 13 compounds can be found in ChEMBL document CHEMBL1938355, “Antimycobacterial activities of 5-alkyl (or halo)-3'-substituted pyrimidine nucleoside analogs” (Bioorg Med Chem Lett, 2012).

≈ marks a conversion by molar mass, not a printed value. Calls of active or inactive are those of the source. The rule behind the calls is not given here.

Series [1] has as its system Huh-7. In words: Cytotoxicity against human HuH7 cells up to 100 ug/ml by [3H]thymidine incorporation assay. It is filed as cell-based. Background: Dividing cells build labelled thymidine or BrdU into new DNA.
For series [2], the system named is Mycobacterium avium. The experiment in a line: Antimycobacterial activity against Mycobacterium avium ATCC 25291 assessed as growth inhibition at 0.5 to 100 ug/ml by microplate alamar blue assay. Particulars: Mycobacterium avium subsp. avium ATCC 25291. Type of series: functional. The method in brief:
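M. avium ATCC 25291 (ATCC stock) in 7H9GC medium, microplate alamar blue read-out. Compounds dissolved in DMSO at 10 mg/mL (stock), diluted in medium to final 100, 50, 25, 10, 5, 1 and 0.5 µg/mL, each in triplicate. Two independent experiments; mean percent growth inhibition reported, SD within 10% of mean.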

The subject of series [3] is Mycobacterium tuberculosis. In words: Antimycobacterial activity against Mycobacterium tuberculosis H37Ra assessed as growth inhibition at 0.5 to 100 ug/ml by microplate alamar blue assay. It is filed as functional, organism-based. An outline of the steps:
(§1)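 Strains obtained from ATCC. Tested by microplate alamar blue assay. Compounds made up as 10 mg/mL DMSO stocks, then serially diluted in 7H9GC medium. Final test concentrations were 100, 50, 25, 10, 5, 1 and 0.5, each in triplicate. Experiments were run twice, and mean percent growth inhibition is reported.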
(Alamar Blue is a resazurin reagent that responds to reducing activity.)

A short description of series [4]: Cytotoxicity against human HuH7 cells by [3H]thymidine incorporation assay. It is filed as cell-based, Huh-7.
Series [5] concerns Huh-7. The experiment in a line: Cytotoxicity against human HuH7 cells up to 100 ug/ml by XTT assay. It is filed as cell-based. On the technique in general: Tetrazolium assays rely on reduction of a dye to a coloured formazan, in cell work by metabolically active cells.
A short description of series [6]: Cytotoxicity against human HuH7 cells by XTT assay. It is filed as cell-based, Huh-7.
Series [7] concerns Mycobacterium tuberculosis. The experiment in a line: Antimycobacterial activity against Mycobacterium tuberculosis H37Ra assessed as growth inhibition at 0.5 to 1 ug/ml by microplate alamar blue assay. Type of series: functional. The method in brief:
as §1

Series [8] deals with Mycobacterium avium. The experiment in a line: Antimycobacterial activity against Mycobacterium avium ATCC 25291 assessed as growth inhibition at 2 ug/ml by microplate alamar blue assay. Type of series: functional, Mycobacterium avium subsp. avium ATCC 25291. As to conditions: read-out: GI.
Series [9] has as its system Mycobacterium tuberculosis. The experiment in a line: Antimycobacterial activity against Mycobacterium tuberculosis H37Ra assessed as growth inhibition at 50 ug/ml by microplate alamar blue assay. Type of series: functional. As to conditions: read-out: GI. An outline of the steps: as §1
For series [10], the system named is Mycobacterium avium. The experiment in a line: Antimycobacterial activity against Mycobacterium avium ATCC 25291 assessed as growth inhibition at 100 ug/ml by microplate alamar blue assay. It is filed as functional, Mycobacterium avium subsp. avium ATCC 25291. Particulars: read-out: GI. The method in brief:
as §1

Series [11] has as its system Mycobacterium tuberculosis. In words: Antimycobacterial activity against Mycobacterium tuberculosis H37Ra by microplate alamar blue assay. It is filed as functional.
The test system of series [12] is Mycobacterium avium. In words: Antimycobacterial activity against Mycobacterium avium ATCC 25291 assessed as growth inhibition at 50 ug/ml by microplate alamar blue assay. Type of series: functional, Mycobacterium avium subsp. avium ATCC 25291. Particulars: read-out: GI. The method in brief: as §1
For series [13], the system named is Mycobacterium avium. In words: Antimycobacterial activity against Mycobacterium avium ATCC 25291 by microplate alamar blue assay. Type of series: functional, Mycobacterium avium subsp. avium ATCC 25291.
Series [14] concerns Mycobacterium tuberculosis. The experiment in a line: Antimycobacterial activity against Mycobacterium tuberculosis H37Ra assessed as growth inhibition at 100 ug/ml by microplate alamar blue assay. It is filed as functional. Particulars: read-out: GI. An outline of the steps:
as §1

The subject of series [15] is Mycobacterium tuberculosis. The experiment in a line: Antimycobacterial activity against Mycobacterium tuberculosis H37Ra assessed as growth inhibition at 10 ug/ml by microplate alamar blue assay. It is filed as functional. As to conditions: read-out: GI. The method in brief: as §1
Series [16] relates to Mycobacterium avium. In words: Antimycobacterial activity against Mycobacterium avium ATCC 25291 assessed as growth inhibition at 10 ug/ml by microplate alamar blue assay. Type of series: functional, Mycobacterium avium subsp. avium ATCC 25291. As to conditions: read-out: GI. The method in brief:
as §1

Series [17] deals with Mycobacterium tuberculosis. The experiment in a line: Antimycobacterial activity against Mycobacterium tuberculosis H37Ra assessed as growth inhibition at 15 to 20 ug/ml by microplate alamar blue assay. Type of series: functional.
In series [18] the test system is Mycobacterium tuberculosis. In words: Antimycobacterial activity against Mycobacterium tuberculosis H37Ra assessed as growth inhibition at 5 ug/ml by microplate alamar blue assay. Type of series: functional. As to conditions: read-out: GI. The method in brief: as §1

On to `CCc1cn([C@H]2C[C@H](F)[C@@H](CO)O2)c(=O)[nH]c1=O`, for which the Activity result in the series with Huh-7 [1] and in the series on Huh-7 [5] was “Non-toxic” in each case. The “growth inhibition (GI)” value (in the series on Mycobacterium avium [2]; in series [3]) was “inactive” in each case. The half-maximal cytotoxic concentration (CC50) in [4] and in [6] was over 100 µg/mL each time.
For `CO[C@H]1/C=C/O[C@@]2(C)Oc3c(C)c(O)c4c(O)c(c(/C=N/N5CCN(C)CC5)c(O)c4c3C2=O)NC(=O)/C(C)=C\C=C\[C@H](C)[C@H](O)[C@@H](C)[C@@H](O)[C@@H](C)[C@H](OC(C)=O)[C@@H]1C` [RIFAMPIN], in series [7], the “growth inhibition (GI)” value came to 100%. Moreover, the inhibition of growth at 2 µg/mL in the series with Mycobacterium avium [8] stood at 90%.
Regarding `CCc1cn([C@H]2C[C@H](N=[N+]=[N-])[C@@H](CO)O2)c(=O)[nH]c1=O`, the inhibition of growth at 50 µg/mL (in series [9]; with Mycobacterium avium [12]) was 60% each time. Also, the Activity result in the series on Huh-7 [1] and with Huh-7 [5] was “Non-toxic” throughout. In addition, the inhibition of growth at 100 µg/mL with Mycobacterium avium [10] came to 100%; in [14], 60%. Besides, the MIC50 (in series [11]; against Mycobacterium avium [13]) was 10 µg/mL (≈ 35.6 µM) throughout. Also, the inhibition of growth at 10 µg/mL (in [15]; in the series on Mycobacterium avium [16]) was 50% throughout. Also, the CC50 in [4] and in series [6] was over 100 µg/mL in each case.
Regarding `[N-]=[N+]=N[C@H]1C[C@H](n2cc(F)c(=O)[nH]c2=O)O[C@@H]1CO`, the Activity entry in the series on Huh-7 [1] and in the series on Huh-7 [5] was “Non-toxic” in each case. Also, the “growth inhibition (GI)” value (in the series with Mycobacterium avium [2]; in series [3]) was “inactive” each time. The CC50 in [4] and in [6] was over 100 µg/mL in each case.
Consider `O=c1[nH]c(=O)n([C@H]2C[C@H](F)[C@@H](CO)O2)cc1C(F)(F)F`, for which the Activity entry in the series with Huh-7 [1] and in the series on Huh-7 [5] was “Non-toxic” each time. Moreover, in the series with Mycobacterium avium [10], the inhibition of growth at 100 µg/mL worked out at 25%. The “growth inhibition (GI)” value in series [3] was “inactive”. In addition, the CC50 in [4] and in [6] was over 100 µg/mL in each case.
Regarding `Cc1cn([C@H]2C[C@H](N)[C@@H](CO)O2)c(=O)[nH]c1=O` [3-AMINO- 3-DEOXYTHYMIDINE], the Activity result in the series with Huh-7 [1] and in the series on Huh-7 [5] was “Non-toxic” in each case. Moreover, the “growth inhibition (GI)” value (in the series with Mycobacterium avium [2]; in series [3]) was “inactive” in each case. For the same compound, the CC50 in [4] and in series [6] was over 100 µg/mL in each case.
Turning to `[N-]=[N+]=N[C@H]1C[C@H](n2cc(Br)c(=O)[nH]c2=O)O[C@@H]1CO`, the Activity result with Huh-7 [1] and in the series with Huh-7 [5] was “Non-toxic” throughout. In addition, the “growth inhibition (GI)” value in the series on Mycobacterium avium [2] is “inactive”. Also, in series [14], the inhibition of growth at 100 µg/mL was 30%. Further, the CC50 in series [4] and in series [6] was over 100 µg/mL throughout.
`CCc1cn([C@H]2C[C@H](I)[C@@H](CO)O2)c(=O)[nH]c1=O`: the Activity entry in the series on Huh-7 [1] and with Huh-7 [5] was “Non-toxic” each time. In addition, the “growth inhibition (GI)” value (in the series with Mycobacterium avium [2]; in [3]) was “inactive” throughout. The CC50 in series [4] and in series [6] was over 100 µg/mL each time.
As for `[N-]=[N+]=N[C@H]1C[C@H](n2cc(Cl)c(=O)[nH]c2=O)O[C@@H]1CO`, the Activity entry with Huh-7 [1] and in the series on Huh-7 [5] was “Non-toxic” throughout. The “growth inhibition (GI)” value with Mycobacterium avium [2] was “inactive”. The inhibition of growth at 100 µg/mL in series [14] came out at 50%. In addition, the half-maximal cytotoxic concentration (CC50) in [4] and in [6] was over 100 µg/mL throughout.
As for `CCc1cn([C@H]2CC[C@@H](CO)O2)c(=O)[nH]c1=O`, the Activity result with Huh-7 [1] and in the series on Huh-7 [5] was “Non-toxic” each time. Further, the “growth inhibition (GI)” value (with Mycobacterium avium [2]; in [3]) was “inactive” in each case. Moreover, the 50% cytotoxic concentration (CC50) in series [4] and in series [6] was over 100 µg/mL each time.
As to `N[C@@H]1CONC1=O` [CYCLOSERINE], the inhibition of growth at 50 µg/mL (in series [9]; in the series on Mycobacterium avium [12]) was 100% throughout. For the same compound, the “growth inhibition (GI)” value in [17] stood at 80%. Besides, the inhibition of growth at 100 µg/mL in the series with Mycobacterium avium [10] stood at 100%. The compound also had an MIC50 in [11] of 5 µg/mL (≈ 49 µM). In addition, the inhibition of growth at 10 µg/mL in [15] worked out at 60%; with Mycobacterium avium [16], 15%. The inhibition of growth at 5 µg/mL in series [18] was determined as 50%.
Regarding `CCc1cn([C@H]2C[C@@H](O)[C@@H](CO)O2)c(=O)[nH]c1=O`, the Activity result in the series with Huh-7 [1] and in the series with Huh-7 [5] was “Non-toxic” in each case. Besides, the “growth inhibition (GI)” value (with Mycobacterium avium [2]; in series [3]) was “inactive” in each case. Besides, the CC50 in series [4] and in series [6] was over 100 µg/mL in each case.
On to `CC[C@H]1OC(=O)[C@H](C)[C@@H](O[C@H]2C[C@@](C)(OC)[C@@H](O)[C@H](C)O2)[C@H](C)[C@@H](O[C@@H]2O[C@H](C)C[C@H](N(C)C)[C@H]2O)[C@](C)(OC)C[C@@H](C)C(=O)[C@H](C)[C@@H](O)[C@]1(C)O` [CLARITHROMYCIN], for which the inhibition of growth at 2 µg/mL with Mycobacterium avium [8] stood at 100%.

By CC50 is commonly meant the concentration giving 50% cytotoxicity. Higher therefore signals better tolerance by the cells. What is called MIC50 is an inhibitory concentration at the 50% level, which refers to growth in some studies and to a panel of isolates in others. Higher therefore signals lower susceptibility.
